Source: PubChem (several laboratories)
An excerpt weighted towards active compounds, which were near 1.9% of everything screened.
Rtt109 HAT inh: C. albicans Rtt109 histone acetyltransferase inhibition; Q5AAJ8; 330,000 tested, 0.16% active; purified Rtt109/Vps75, ThioGlo CoA-SH fluorescence, 4 h; inhibition, % at 34.9 µM;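 active means inhibition of at least 50% in every replicate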
Target sequence (Q5AAJ8 whole entry, looked up): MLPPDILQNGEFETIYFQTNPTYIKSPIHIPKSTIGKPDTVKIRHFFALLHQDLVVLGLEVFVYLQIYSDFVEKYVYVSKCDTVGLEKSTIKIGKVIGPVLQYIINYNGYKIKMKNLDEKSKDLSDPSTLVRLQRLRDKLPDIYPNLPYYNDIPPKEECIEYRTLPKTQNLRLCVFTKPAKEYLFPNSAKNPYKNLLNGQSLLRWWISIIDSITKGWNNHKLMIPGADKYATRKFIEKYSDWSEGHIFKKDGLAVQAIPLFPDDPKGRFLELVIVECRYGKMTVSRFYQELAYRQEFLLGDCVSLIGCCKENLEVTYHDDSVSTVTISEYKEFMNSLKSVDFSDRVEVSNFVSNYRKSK
ARFGAP1 inh: inhibits rat ARF GTPase activating protein 1 | Arfgap1-stimulated ARF1 GTP hydrolysis, GDP FP detection | AID 651572 | inhibition, % at 16.5 µM | 360,000 tested, 0.26% active | Q62848;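 active means inhibition above a per-plate limit, mean inhibition of low control wells plus 3 SD, cut at about 25% in these data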
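system = rat Arfgap1 catalytic domain, aa 1-136 | technique = FP, GDP Alexa 633 tracer displaced from anti-GDP antibody, 620/688 nm | compound = one concentration, 16.5 µM, DMSO 1.26% | medium = HEPES-based buffer, pH 7.5 | timing = compound-enzyme preincubation 20 min, reaction 120 min, detection 60 min, 25 °C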
Efflux pump mplx: inhibitors of Candida antifungal efflux pumps expressed in yeast; S. cerevisiae Candida pump triplex, Nile Red efflux; inhibition, % at 10 µM; 330,000 tested, 0.44% active; AID 485275;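 active means plate passing quality check with inhibition over a set limit, or well fluorescence over plate mean plus 4 SD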;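 further: Nile Red retained in pooled yeast measured as flow cytometry median fluorescence; higher means more Nile Red kept so more efflux inhibition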
ASAP1 inh: inhibitors of human ASAP1 ArfGAP activity. Q9ULH1. ASAP1-stimulated ARF1 GTP hydrolysis, GDP FP detection. inhibition, % at 16.5 µM. 360,000 tested, 0.19% active; in the data active means inhibition above about 25%
FGF22 binding: shifts melting point of recombinant human FGF22; activity (Tm shift, normalised), % at 9.99 µM; Q9HCT0; 340,000 tested, 1.5% active; recombinant FGF22 thermal shift, SYPRO orange fluorescence; percent of sucrose octasulfate shift, DMSO zero;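 active means mean Tm shift, scaled 0 neutral to 100 positive control, at about 1.3% or above, every replicate too, limit read from the data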
Target sequence (Q9HCT0 whole entry, looked up): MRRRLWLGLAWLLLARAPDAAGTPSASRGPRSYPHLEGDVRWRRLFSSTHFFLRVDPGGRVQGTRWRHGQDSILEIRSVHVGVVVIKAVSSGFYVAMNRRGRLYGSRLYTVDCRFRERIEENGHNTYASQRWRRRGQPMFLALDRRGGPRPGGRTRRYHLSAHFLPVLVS
A number is an active result; – = inactive; · = no result given.

SMILES | Rtt109 HAT inh | ARFGAP1 inh | Efflux pump mplx | ASAP1 inh | FGF22 binding
CCN(CC)CCCN(Cc1cc2cc3c(cc2[nH]c1=O)OCO3)C(=S)Nc1ccccc1OC | – | – | – | – | –
COCCCNC(=O)c1cc(C(=O)c2ccccc2Br)c[nH]1 | – | – | – | – | –
COc1ccccc1N1CCN(S(=O)(=O)c2cn(C)c(=O)n(C)c2=O)CC1 | – | – | – | – | –
CCCNC1(C(N)=O)CCN(Cc2ccccc2)CC1 | – | – | · | – | 43.1
S=c1[nH]nc(Cc2cccc3ccccc23)o1 | – | – | – | – | –
CCOc1cc(N2CCOCC2)c(OCC)cc1NC(=S)NCCCOC | – | – | – | – | 43
CSc1nc2c([nH]1)c(=S)n(C)c(=O)n2C | – | – | · | – | 43.3
C=C(C)C(=O)N1CC2(CC(c3cccc(NC(=O)CC)c3)=NO2)C[C@H]1C(N)=O (some centres not stated) | – | · | – | · | ·
CC(C)(CO)CNC(=O)CCc1nnc(CCCc2ccccc2)o1 | – | – | – | – | 43
O=C1CN(C(=O)c2ccc(Br)o2)C(c2ccc(F)cc2)c2cc(Cl)ccc2N1 (configuration not stated) | – | – | – | – | ·
O=C1OC(NC(=O)c2ccccc2)C(n2cc(CO)nn2)=C1Cl (configuration not stated) | 193 | – | – | – | ·
CC(=O)c1c(O)cc(C)n(-c2ccc(F)cc2)c1=O | – | – | – | – | 43.8
CC(=O)N(c1ccc2oc(=O)sc2c1)S(=O)(=O)c1cccc2cccnc12 | 135.1 | – | – | – | –
Cc1ccc(-n2nnnc2SCC(=O)NCC2CCCO2)cc1C (configuration not stated) | – | – | · | – | –
O=C(NC(=S)Nc1ccc(Br)cc1)C1CCC1 | – | – | – | – | –
O=C(Cn1cnc2ccccc21)N/N=C/c1ccccc1 | – | – | – | – | 43
Cc1ccccc1C(=O)NNC(=S)NC(=O)c1cccnc1 | – | – | – | – | 43
O=C(COC(=O)c1cccc(S(=O)(=O)N2CCc3ccccc32)c1)NCc1ccco1 | – | – | – | – | 44
Cc1cc(CNC(=O)C2CCC(=O)N(Cc3cccc(C(F)(F)F)c3)C2)no1 (configuration not stated) | – | – | – | – | –
COc1ccc(CN(C)C[C@@H]2Oc3c(NC(=O)Nc4ccc(OC)cc4)cccc3C(=O)N([C@@H](C)CO)C[C@H]2C)cc1 | · | · | · | · | –
COc1cccc(NC(=O)CN(C)C(=O)c2ccc(N3CCOCC3)c([N+](=O)[O-])c2)c1 | – | – | – | – | –
CCn1nc(NC(=O)c2cccs2)c2cc3ccccc3nc21 | – | – | – | – | –
CSCc1ccc(C(=O)OCc2nc3ccccc3s2)o1 | – | – | – | – | 42.9
Cc1ccc(NC2=C/C(=N\S(=O)(=O)c3cccs3)c3ccccc3C2=O)c(C)c1 | – | · | – | · | ·
Cc1ccc(-c2nn(CCC(=O)O)cc2/C=C\C(=O)c2ccc(Br)cc2)cc1 | – | – | – | – | 15.3
SMILES | Rtt109 HAT inh | ARFGAP1 inh | Efflux pump mplx | ASAP1 inh | FGF22 binding
Cc1cc(C(=O)N/N=C/c2ccc[nH]2)no1 | – | – | – | – | ·
COC(=O)Cc1cc(=O)[nH]c(/N=C(\N)Nc2cccc(C)c2)n1 | – | – | – | – | 43
O=C(COC(=O)c1ccccc1NCCO)Nc1ccc(S(=O)(=O)NC2=NCCCCC2)cc1 | – | – | · | – | –
O=C(c1ccccc1)C(Nc1ccccn1)c1ccccc1 (configuration not stated) | – | – | – | – | 44.0
COc1cc2c(cc1OC)C1c3ccc(OC)c(OC)c3OCC1(O)C2 (configuration not stated) | – | – | · | – | –
Cc1noc(N)c1C1(O)C(=O)N(C(C)C)c2ccccc21 (configuration not stated) | – | – | – | – | 43.1
CCOc1cc(NC(=S)NCCCN2CCOCC2)c(OCC)cc1NC(=O)c1cccc(C)c1 | – | – | – | – | –
Cn1cc(C(=O)NCCc2ccccc2)c(=O)c2cc(S(=O)(=O)N3CCOCC3)ccc21 | – | – | · | – | –
O=C(c1ccc(F)cc1)N1CCC(C(=O)N2CCN(S(=O)(=O)c3cccc([N+](=O)[O-])c3)CC2)CC1 | – | – | – | – | –
CCN(CC(=O)Nc1c(F)cccc1F)C(=O)CN1C(=O)c2ccccc2C1=O | – | – | – | – | –
Cc1nnc(NC(=O)CSc2nc3[nH]ncc3c(=O)[nH]2)s1 | – | – | – | – | –
CC(C)C[C@H]1CNC(=S)N1C[C@H]1CCCN1C[C@H](Cc1ccc(O)cc1)N1C[C@H](Cc2ccc(O)cc2)N(CC2CCCCCC2)C1=S | · | – | · | – | 42.9
COC(=O)CCS(=O)(=O)c1nc(-c2ccccc2)cc(C(F)(F)F)n1 | 68 | · | – | · | ·
CCOC(=O)c1c(NC(=O)CNCCO)sc(C)c1C | – | – | – | – | ·
Cc1cc2nc(-c3ccccc3)c(CC3CCCCC3)n2c(C)c1Br | · | – | · | – | –
CCc1nnc(NC(=O)CSc2nc3[nH]ncc3c(=O)[nH]2)s1 | – | – | – | – | 44
CCCn1cc(CN2CCc3ccc(NC(=O)C4CCCO4)cc3C2)c(C)n1 (configuration not stated) | – | – | – | – | –
C[C@H](CO)N1C[C@H](C)[C@@H](CN(C)Cc2ccc(-c3ccccc3)cc2)Oc2c(NC(=O)C3CC3)cccc2C1=O | · | · | · | · | 147.9
COC(=O)C1=C(C)N(Cc2cccc(C(F)(F)F)c2)C(=NCc2ccccc2C(F)(F)F)NC1c1cccc(C(F)(F)F)c1 (configuration not stated) | · | – | · | – | –
COc1ccccc1N1CCN(/N=C/c2cccc(O)c2)CC1 | – | – | – | – | 44
CCN(CC)C(=O)CN1C(=O)c2cccc3cccc(c23)C1=O | – | – | – | – | 43
Cc1cccc(NC(=O)c2cc3c(=O)n4ccccc4nc3n(CC(C)C)c2=N)c1 | – | – | – | – | –
Cc1cc(NC(=O)CCSc2ccccc2)no1 | – | – | – | – | –
CC(C)N(Cc1nc(-c2ccccc2)no1)C(=O)C(Cl)(Cl)Cl | – | – | – | – | 43
CC(C)(C)c1ccc(-n2ncc3c2CCCC3NC(=O)C2=NNC(=O)CC2)cc1 (configuration not stated) | – | – | – | – | –
SMILES | Rtt109 HAT inh | ARFGAP1 inh | Efflux pump mplx | ASAP1 inh | FGF22 binding
CCOc1cc(CO)cc(Br)c1OCC(=O)Nc1ccccc1C | – | – | – | – | 43
CC(C)Oc1ccc(C(=O)Nc2ccc(C(F)(F)F)n(C)c2=O)cc1 | · | – | – | – | 44
CCN(CC)CCNC(=O)c1cn(-c2ccccc2)nc1-c1cccs1 | – | – | – | – | ·
N#Cc1cc(C(=O)c2ccccc2O)cn(-c2nccs2)c1=O | – | – | – | – | ·
Cc1ccccc1OCCNc1cc(N2CCCCC2)ccc1[N+](=O)[O-] | – | – | – | – | ·
CCCn1cc(S(=O)(=O)CC(=O)NC2CCCCC2)c2ccccc21 | 51 | – | – | – | ·
O=C(O)c1c2cc(Br)ccc2nc2[nH]c(=O)[nH]c(=O)c12 | – | – | · | – | 43.1
C=CCN1C[C@H](COC(=O)c2cccc(OC)c2)Oc2cccc(F)c2S1(=O)=O | · | – | · | – | –
O=C(c1cc([N+](=O)[O-])cc([N+](=O)[O-])c1)N(c1ccccn1)c1ccccn1 | – | – | – | – | ·
